Measurements gathered from unrelated publications.
Lines come from different studies, so protocols differ.
CDKL1: Cyclin-dependent kinase-like 1 (CDKL1, Homo sapiens, UniProt Q00532)
MAP3K11: Mitogen-activated protein kinase kinase kinase 11 (MAP3K11, Homo sapiens, UniProt Q16584)
ULK1: Serine/threonine-protein kinase ULK1 (ULK1, Homo sapiens, UniProt O75385)

SMILES | target | test | system | setting | measurement | value
c1cc(-c2nnc3scnn23)ccn1 | Type II inositol 1,4,5-trisphosphate 5-phosphatase (Homo sapiens, UniProt P32019) | enzyme activity, inhibitor |  |  | Emax | 100%
CN(C)C1CCN(CC#Cc2nn(C3CCCC3)c3nc(NCc4ccccc4)ncc23)C1 (centres unmarked) | Interleukin-1 receptor-associated kinase 4 (IRAK4, Homo sapiens, UniProt Q9NWZ3) | enzyme activity, inhibitor, FRET |  | 10 µM | inhibition | 0%
Nc1ncnc2occ(-c3ccc(NC(=O)Nc4cc(C(F)(F)F)ccc4F)cc3)c12 | Serine/threonine-protein kinase 36 (STK36, Homo sapiens, UniProt Q9NRP7) | cell-free assay, inhibitor |  | 20 µM | remaining signal | 87%
Cn1c2c(c3ccc(Cl)c(Cl)c31)C(C#N)C1(CCNCC1)NC2=O (racemic) | CDKL1 | thermal stability, DSF |  | 10 µM | ΔTm | 0.9 °C
NS(=O)(=O)c1ccc(CNc2nc(Nc3cccc(NC(=O)N4CCCC4)c3)ncc2Br)cc1 | MAP3K11 | enzyme activity, inhibitor, radiometric |  | 1 µM | remaining activity | 24%
Cn1c2c(c3ccc(Cl)c(Cl)c31)C(C#N)C1(CCCC1)NC2=O (centres unmarked) | CDKL1 | thermal stability, DSF |  | 10 µM | ΔTm | 0 °C
Cc1cnc(NC2CCOCC2)nc1-n1cnc(C(=O)NC(CN)c2cc(F)cc(Cl)c2)c1 (centres unmarked) | Hepatocyte growth factor receptor (MET, Homo sapiens, UniProt P08581, Y1230C) | enzyme activity, inhibitor, radiometric |  | 1 µM | remaining activity | 100%
CN1CCC2(CC1)NC(=O)c1c(c3ccc(Cl)c(Cl)c3n1C)C2C#N (racemic) | CDKL1 | thermal stability, DSF |  | 10 µM | ΔTm | 0 °C
Cc1cc(NC(=O)c2cccc3cc(-c4cccc5[nH]nc(N)c45)ccc23)ccc1F | Hepatocyte growth factor receptor (MET, Homo sapiens, UniProt P08581, D1228N) | enzyme activity, inhibitor |  | 0.1 µM | activity vs control | 120%
NS(=O)(=O)c1ccc(CNc2nc(Nc3cccc(CN4CCOCC4)c3)ncc2C2CC2)cc1 | MAP3K11 | enzyme activity, inhibitor, radiometric |  | 1 µM | remaining activity | 68%
Cc1ccc(NC(=O)c2ccc(C)c(C(F)(F)F)c2)cc1C#Cc1nn(C2CCC(O)CC2)c2ncnc(N)c12 (centres unmarked) | Hepatocyte growth factor receptor (MET, Homo sapiens, UniProt P08581) | cell-free assay |  | 10 µM | remaining signal | 133%
c1cc(CN2CCOCC2)cc(Nc2ncc(C3CC3)c(NCCc3c[nH]cn3)n2)c1 | MAP3K11 | enzyme activity, inhibitor, radiometric |  | 1 µM | remaining activity | 27%
CCN1CCN(Cc2ccc(NC(=O)c3ccc(C)c(Oc4ccnc5[nH]ccc45)c3)cc2C(F)(F)F)CC1 | Eukaryotic elongation factor 2 kinase (EEF2K, Homo sapiens, UniProt O00418) | target engagement in cells, inhibitor, chemoproteomics | Huh-7 | 10 µM | inhibition | -20.2%
CCN1CCC2(CC1)NC(=O)c1c(c3ccc(Cl)c(Cl)c3n1C)C2C#N (racemic) | CDKL1 | thermal stability, DSF |  | 10 µM | ΔTm | -0.1 °C
Cc1nn(CC(F)(F)F)cc1Nc1ncc(Br)c(NCCc2cnc[nH]2)n1 | ULK1 | enzyme activity, inhibitor, radiometric |  | 1 µM | remaining activity | 20%
Cn1c2c(c3ccccc31)C(C#N)C(C)(C)NC2=O (centres unmarked) | CDKL1 | thermal stability, DSF |  | 10 µM | ΔTm | -0.1 °C
NS(=O)(=O)c1ccc(CNc2ccnc(Nc3cccc(CN4CCOCC4)c3)n2)cc1 | ULK1 | enzyme activity, inhibitor, radiometric |  | 1 µM | remaining activity | 92%
